From ChEMBL document CHEMBL3259628, “Discovery of novel 2-((pyridin-3-yloxy)methyl)piperazines as α7 nicotinic acetylcholine receptor modulators for the treatment of inflammatory disorders” (J Med Chem, 2014)

Target: Neuronal acetylcholine receptor subunit alpha-7 (Rattus norvegicus, UniProt Q05941)
Assay: Inhibition of biotinylated alpha-bungarotoxin binding to alpha7 nAChR in rat PC12 cells by FACS analysis
Type: cell-based, PC-12
In short: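 Rat PC12 cells in binding buffer (PBS, 1.0% FBS, 0.02% sodium azide), 0.1% DMSO; biotinylated α-bungarotoxin 10 nM final, 1 h at room temperature; nonspecific binding defined with 1.5 μM unlabeled toxin. After washing, phycoerythrin-streptavidin 1.0 μg/mL final, 15 min in the dark; read by FACS. Screened at 10 and 1 μM, then eight-point 3-fold dilution IC50; mean of two or more experiments.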

Chain of Neuronal acetylcholine receptor subunit alpha-7 (Q05941 whole entry): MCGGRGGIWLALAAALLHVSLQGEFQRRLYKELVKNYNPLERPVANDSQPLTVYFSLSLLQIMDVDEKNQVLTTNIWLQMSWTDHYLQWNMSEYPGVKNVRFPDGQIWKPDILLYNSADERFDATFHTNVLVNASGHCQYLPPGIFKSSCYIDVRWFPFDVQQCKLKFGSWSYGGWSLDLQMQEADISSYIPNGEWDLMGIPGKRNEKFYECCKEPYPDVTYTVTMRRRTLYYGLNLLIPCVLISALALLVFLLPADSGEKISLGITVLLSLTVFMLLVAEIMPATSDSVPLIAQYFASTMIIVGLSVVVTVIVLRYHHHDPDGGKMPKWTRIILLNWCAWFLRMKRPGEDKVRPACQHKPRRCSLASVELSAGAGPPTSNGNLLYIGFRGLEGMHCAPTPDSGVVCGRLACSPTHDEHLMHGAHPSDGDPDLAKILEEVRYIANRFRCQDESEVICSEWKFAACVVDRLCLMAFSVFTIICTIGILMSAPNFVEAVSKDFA

Row | Compound | IC50 [µM]
1 | O=C(Nc1ccc(Br)cc1)N1CCNCC1COc1cccnc1 (racemic) | 0.05
2 | c1cncc(OCC2CNCCN2c2nc3ccccc3s2)c1 (racemic) | 0.49
3 | COc1cccc(NC(=O)N2CCNCC2COc2cccnc2)c1 (racemic) | 0.34
4 | O=C(Cc1ccc(Cl)cc1)N1CCNCC1COc1cccnc1 (racemic) | 0.11
5 | COc1ccc2nc(N3CCNC[C@H]3COc3cccnc3)sc2c1 | 5.1
6 | O=C(Nc1ccc(Cl)cc1)N1CCNCC1COc1cccnc1 (racemic) | 0.07
7 | O=C(Cc1ccccc1)N1CCNCC1COc1cccnc1 (racemic) | 0.56
8 | Clc1cnc2nc(N3CCNCC3COc3cccnc3)sc2c1 (racemic) | 0.004
9 | O=C(Nc1ccc(-c2ccccc2)cc1)N1CCNCC1COc1cccnc1 (racemic) | 0.013
10 | O=C(Oc1ccc(Cl)cc1)N1CCNCC1COc1cccnc1 (racemic) | 0.0095
11 | COc1ccc2nc(N3CCNCC3COc3cccnc3)sc2c1 (racemic) | 0.079
12 | O=C(c1ccccc1)N1CCNCC1COc1cccnc1 (racemic) | 1.08
13 | O=C(COc1ccccc1)N1CCNCC1COc1cccnc1 (racemic) | 2.34
14 | Clc1ccc2nc(N3CCNCC3COc3cccnc3)sc2c1 (racemic) | 0.153
15 | COc1ccc2oc(N3CCNCC3COc3cccnc3)nc2c1 (racemic) | 0.071
16 | c1cncc(OC[C@@H]2CNCCN2c2nc3ncccc3o2)c1 | 1.58
17 | O=C(Nc1ccc2c(c1)CCO2)N1CCNCC1COc1cccnc1 (racemic) | 0.63
18 | O=C(Oc1ccccc1)N1CCNCC1COc1cccnc1 (racemic) | 0.037
19 | FC(F)(F)c1ccc2nc(N3CCNCC3COc3cccnc3)sc2c1 (racemic) | 0.338

Row | Compound | IC50 [µM]
20 | O=C(Nc1ccc(Cl)c(Cl)c1)N1CCNCC1COc1cccnc1 (racemic) | 0.04
21 | c1cncc(OCC2CNCCN2c2nc3ncccc3o2)c1 (racemic) | 0.004
22 | COc1ccccc1NC(=O)N1CCNCC1COc1cccnc1 (racemic) | 0.85
23 | CC(C)c1ccc(NC(=O)N2CCNCC2COc2cccnc2)cc1 (racemic) | 0.28
24 | O=C(Nc1ccccc1)N1CCNCC1COc1cccnc1 (racemic) | 0.68
25 | O=C(Nc1ccc(OC(F)(F)F)cc1)N1CCNCC1COc1cccnc1 (racemic) | 0.152
26 | FC(F)(F)Oc1ccc2nc(N3CCNCC3COc3cccnc3)sc2c1 (racemic) | 0.27
27 | Cc1ccc2nc(N3CCNCC3COc3cccnc3)sc2c1 (racemic) | 0.085
28 | Cc1ccc(NC(=O)N2CCNCC2COc2cccnc2)cc1 (racemic) | 0.074
29 | Brc1ccc2oc(N3CCNC[C@H]3COc3cccnc3)nc2c1 | 3.2
30 | COc1ccc(NC(=O)N2CCNCC2COc2cccnc2)c(OC)c1 (racemic) | 0.08
31 | O=C(Nc1cccc(Cl)c1)N1CCNCC1COc1cccnc1 (racemic) | 0.21
32 | O=C(c1ccc(Cl)cc1)N1CCNCC1COc1cccnc1 (racemic) | 6.1
33 | c1cncc(OCC2CNCCN2c2nc3ncccc3s2)c1 (racemic) | 0.032
34 | COc1ccc2nc(N3CCNCC3COc3cccnc3)oc2c1 (racemic) | 0.022
35 | COc1ccc2sc(N3CCNCC3COc3cccnc3)nc2c1 (racemic) | 0.107
36 | Brc1ccc2oc(N3CCNCC3COc3cccnc3)nc2c1 (racemic) | 0.075
37 | O=C(Nc1ccc(C(F)(F)F)cc1)N1CCNCC1COc1cccnc1 (racemic) | 0.22
38 | Fc1ccc2nc(N3CCNCC3COc3cccnc3)sc2c1 (racemic) | 0.132
